# Article PMC10281356 (Drug Delivery, 2023)
# Columns and labels:
# HepG2 cells = test: MTT cytotoxicity assay on HepG2 cells; format: cell-based, human; settings: peptide alone at 50 and 25 μg/mL, 24 h, n = 3
# Summary of the method: (§1)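 Peptide vectors, PEGylated or not, were added alone at a series of concentrations to A549 or HepG2 cells, followed by MTT read-out. Viability (%) was calculated from absorbance of treated cells relative to untreated cells. Data given as mean ± SEM (n = 3) and compared by one-way ANOVA with Tukey's post-hoc test.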
# EGFP and luciferase mRNA = test: Gel retardation assay, vector-mRNA binding; settings: agarose gel electrophoresis
# Summary of the method: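 Test compounds (peptide vectors, with or without PEG) mixed with EGFP or luciferase mRNA at 0.5:1 to 15:1 (w/w) to form self-assemblies. Run on agarose gel in 1× TAE at 140 V for 40 min. Stained with GelRed and imaged under UV. Unbound mRNA served as control. Complete binding was taken as loss of the free mRNA band.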
# A549 cells = test: MTT cytotoxicity assay on A549 cells; format: cell-based, human; settings: peptide alone at 50 and 25 μg/mL, 24 h, n = 3
# Summary of the method: as §1
substance,measurement,setting,value
"(PEG24)-KKALLAHALHLLA LLALHLAHALKKA-NH2 [PEG24LA, PEG24-LAH4-L1]",cytotoxicity of peptide compared with non-PEGylated LA peptide,HepG2 cells,significantly lower
same,mRNA affinity compared with non-PEGylated LA peptide,EGFP and luciferase mRNA,comparable
same,cytotoxicity of peptide compared with non-PEGylated LA peptide,A549 cells,significantly lower
